From ChEMBL document CHEMBL4152256, “Structure-activity relationship of new antimalarial 1-aryl-3-susbtituted propanol derivatives: Synthesis, preliminary toxicity profiling, parasite life cycle stage studies, target exploration, and targeted delivery” (Eur J Med Chem, 2018)
Activity calls are given as the source filed them. The rule behind the calls is not given here.

Columns and labels:
Plasmodium falciparum [1] = experiment: Antiplasmodial activity against Plasmodium falciparum D6 after 72 hrs by MSF assay; type: functional, organism-based; details: D6, 72 h
Outline: (§1)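 D6 and C235 strains from the Walter Reed Army Institute of Research were tested by the Malaria SYBR Green-I fluorescence assay.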

Plasmodium berghei [2] = experiment: Antiplasmodial activity against Plasmodium berghei ANKA infected in mouse assessed as inhibition of parasitemia at 50 mg/kg/day, po for 4 consecutive days starting from 2 hrs post infection by MSF assay relative to control; type: functional
Outline: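 Swiss male mice (20 ± 2 g) infected ip with 10^7 P. berghei ANKA parasitized cells (day 0). Five per group dosed orally 2 h after infection and daily on days 0–3. Test compounds at 50 mg/kg/day in water:DMSO; chloroquine diphosphate at 3 mg/kg/day; vehicle controls. Parasitemia measured on day 4 by MSF assay; survival checked daily.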

Plasmodium falciparum [3] = experiment: Binding affinity to Plasmodium falciparum GRP94 nucleotide binding domain at 0.5 mM by SYPRO orange dye based DSF analysis
Outline: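 Recombinant P. falciparum Hsp90 or GRP94 nucleotide-binding domain (0.05–0.2 mg/mL, optimized per protein) in 25 mM HEPES pH 7.5, 250 mM NaCl. Compound final concentration was 0.5 mM, with SYPRO Orange at 1:1000. Samples were heated from 18 to 90 °C at 1 °C/min. Tm was taken as the Boltzmann-fit inflection point. ΔTm = Tm with ligand minus Tm without, and shifts beyond ±1 °C were counted significant.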

Plasmodium falciparum [4] = experiment: Antiplasmodial activity against multidrug-resistant Plasmodium falciparum C235 after 72 hrs by MSF assay; type: functional, organism-based; details: C235, 72 h; outline: as §1
[5] = Genotoxicity in Salmonella typhimurium TA1535 harboring pSK1002 assessed as umu gene induction at 0.001 mg/ml in absence of Sprague-Dawley rat liver S9 fraction after by SOS/umu assay relative to control; type: toxicity, organism-based; details: salmonella enterica subsp. enterica serovar typhimurium, read-out: FC
[6] = Genotoxicity in Salmonella typhimurium TA1535 harboring pSK1002 assessed as survival at 0.004 mg/ml in absence of Sprague-Dawley rat liver S9 fraction after by SOS/umu assay relative to control; type: toxicity, organism-based; details: salmonella enterica subsp. enterica serovar typhimurium, read-out: Survival
[7] = Genotoxicity in Salmonella typhimurium TA1535 harboring pSK1002 assessed as umu gene induction at 0.002 mg/ml in presence of Sprague-Dawley rat liver S9 fraction after by SOS/umu assay relative to control; type: toxicity, organism-based; details: salmonella enterica subsp. enterica serovar typhimurium, read-out: FC
[8] = Genotoxicity in Salmonella typhimurium TA1535 harboring pSK1002 assessed as survival at 0.125 mg/ml in presence of Sprague-Dawley rat liver S9 fraction after by SOS/umu assay relative to control; type: toxicity, organism-based; details: salmonella enterica subsp. enterica serovar typhimurium, read-out: Survival
Plasmodium berghei [9] = experiment: Antiplasmodial activity against GFP-fused Plasmodium berghei sporozoites infected in human HepG2A16 cells treated simultaneously with infection by fluorescence microscopic analysis; type: functional, organism-based
Outline: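 HepG2-A16 cells (3 × 10^4/well, collagen-coated) infected with PbGFP sporozoites (5 × 10^3 to 1 × 10^4/well) and treated at the same time. Top concentration 10 µg/mL in DMEM, seven serial dilutions. Medium and compound renewed at 3 h and every 24 h. After 40 h at 37 °C: methanol fixation, anti-Plasmodium Hsp70 immunolabeling, Alexa 594 secondary, DAPI; high-content imaging.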

[10] = Genotoxicity in Salmonella typhimurium TA1535 harboring pSK1002 assessed as survival at 0.016 mg/ml in absence of Sprague-Dawley rat liver S9 fraction after by SOS/umu assay relative to control; type: toxicity, organism-based; details: salmonella enterica subsp. enterica serovar typhimurium, read-out: Survival
Plasmodium berghei [11] = experiment: Antiplasmodial activity against Plasmodium berghei ANKA infected in mouse assessed as mouse survival time at 50 mg/kg/day, po for 4 consecutive days starting from 2 hrs post infection by MSF assay; type: functional
Outline: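 Swiss male mice (20 ± 2 g) infected i.p. with 10^7 P. berghei ANKA parasitized cells in 0.1 mL 0.9% saline (day 0). Oral dosing began 2 h post-infection and continued daily on days 0–3, five mice per batch. Test drugs were given at 50 mg/kg/day in water:DMSO and chloroquine diphosphate at 3 mg/kg/day; a vehicle control was included. Survival was checked daily, and parasitemia was read on day 4 by modified MSF assay.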

[12] = Genotoxicity in Salmonella typhimurium TA1535 harboring pSK1002 assessed as umu gene induction at 0.063 mg/ml in presence of Sprague-Dawley rat liver S9 fraction after by SOS/umu assay relative to control; type: toxicity, organism-based; details: salmonella enterica subsp. enterica serovar typhimurium, read-out: FC
[13] = Genotoxicity in Salmonella typhimurium TA1535 harboring pSK1002 assessed as survival at 0.002 mg/ml in presence of Sprague-Dawley rat liver S9 fraction after by SOS/umu assay relative to control; type: toxicity, organism-based; details: salmonella enterica subsp. enterica serovar typhimurium, read-out: Survival
[14] = Solubility of the compound in DSPC:cholesterol:DSPE-PEG2000-Mal:DOPE-Rho lipid mixture at 250 uM; type: physicochemical
Outline: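 Compound added at 250 µM drug to the initial liposome lipid mixture (10 mM total lipid); precipitation and UV-visible absorbance above 300 nm assessed after encapsulation, removal of unencapsulated material and extraction with 1% w/v SDS in RPMI-A.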

[15] = Genotoxicity in Salmonella typhimurium TA1535 harboring pSK1002 assessed as survival at 0.25 mg/ml in absence of Sprague-Dawley rat liver S9 fraction after by SOS/umu assay relative to control; type: toxicity, organism-based; details: salmonella enterica subsp. enterica serovar typhimurium, read-out: Survival
[16] = Genotoxicity in Salmonella typhimurium TA1535 harboring pSK1002 assessed as survival at 0.25 mg/ml in presence of Sprague-Dawley rat liver S9 fraction after by SOS/umu assay relative to control; type: toxicity, organism-based; details: salmonella enterica subsp. enterica serovar typhimurium, read-out: Survival
[17] = Genotoxicity in Salmonella typhimurium TA1535 harboring pSK1002 assessed as umu gene induction at 0.25 mg/ml in absence of Sprague-Dawley rat liver S9 fraction after by SOS/umu assay relative to control; type: toxicity, organism-based; details: salmonella enterica subsp. enterica serovar typhimurium, read-out: FC
[18] = Genotoxicity in Salmonella typhimurium TA1535 harboring pSK1002 assessed as umu gene induction at 0.25 mg/ml in presence of Sprague-Dawley rat liver S9 fraction after by SOS/umu assay relative to control; type: toxicity, organism-based; details: salmonella enterica subsp. enterica serovar typhimurium, read-out: FC
[19] = Plasmodium berghei, HepG2A16, read-out: IC50

Structure (SMILES) | IC50 (Plasmodium falciparum [1]) | inhibition in vivo at 50 mg/kg/day (Plasmodium berghei [2]) | Activity (Plasmodium falciparum [3]) | IC50 (Plasmodium falciparum [4]) | fold induction at 0.001 mg/ml [5] | viability at 0.004 mg/ml [6] | fold induction at 0.002 mg/ml [7] | viability at 0.125 mg/ml [8] | IC50 (Plasmodium berghei [9]; [19]) | viability at 0.016 mg/ml [10] | MSD (Plasmodium berghei [11]) | fold induction at 0.063 mg/ml [12] | viability at 0.002 mg/ml [13] | solubility [14] | viability at 0.25 mg/ml [15] | viability at 0.25 mg/ml [16] | fold induction at 0.25 mg/ml [17] | IC50 (Plasmodium berghei [9]) | fold induction at 0.25 mg/ml [18] | inhibition (Plasmodium berghei [2])
N#Cc1ccc(N2CCC(NCCC(O)c3ccc(F)c4ccccc34)CC2)c(Cl)c1 (centres undefined) | 0.12 µM | ≤ 50% | inactive | 0.17 µM | 1 | 32.2% | 0.8 | 134% | 3.41 µM | 36.8% | 10 days | 0.2 | 148% | – | – | – | – | – | – | –
N#Cc1ccc(N2CCC(NCCC(O)c3ccc(F)c4ccccc34)CC2)c(C(F)(F)F)c1 (stereo in doubt; 72) | 0.08 µM | 80.4% | – | 0.12 µM | 1 | 33.3% | 1 | 91% | 2.7 µM | 28.3% | 10 days | 0.2 | 136% | Soluble | – | – | – | – | – | –
COc1ccccc1N1CCN(CCC(O)c2ccc(F)cc2)CC1 (stereo in doubt; 66) | 6.32 µM | 96.4% | – | 7.26 µM | 1.1 | 108% | 1.2 | 89.8% | – | 108% | 12 days | 0.9 | 80.7% | Insoluble | 98.8% | 90.4% | 1.1 | Not Active | 1 | –
OC(CCN1CCN(C(c2ccccc2)c2ccccc2)CC1)c1ccc(F)c2ccccc12 (centres undefined) | 0.1 µM | – | inactive | 0.17 µM | 0.6 | 69% | 0.8 | – | 5.42 µM | 86.3% | 9 days | 1.5 | 114% | Insoluble | – | – | – | – | – | inactive
Oc1ccc(C(O)CCN2CC=C(c3ccc(F)cc3)CC2)cc1 (centres undefined) | – | – | – | – | 1.2 | 97.1% | 1.4 | 103% | – | 94.8% | – | 0.4 | 112% | – | – | – | – | Not Active | – | –
N#Cc1ccc(N2CCC(NCCC(O)c3ccc(F)c4ccccc34)CC2)c(Br)c1 (centres undefined) | 0.12 µM | ≤ 50% | inactive | 0.15 µM | 1.3 | 107% | 0.8 | – | – | 18.6% | 10 days | 0.6 | 65.3% | – | – | – | – | – | – | –
OC(CCN1CCN(C(c2ccccc2)c2ccccc2)CC1)c1ccc(F)c(F)c1 (centres undefined) | – | – | – | – | 0.6 | 102% | 0.8 | 117% | – | 36.7% | 9 days | 0.8 | 92.2% | Insoluble | – | – | – | Not Active | – | inactive
COc1ccccc1C1=CCN(CCC(O)c2ccc(F)c3ccccc23)CC1 (centres undefined) | 0.15 µM | – | – | 0.23 µM | 0.9 | 76.7% | 0.9 | 79.1% | – | 50.6% | – | 0.6 | 101% | Insoluble | 233% | 182% | 0.1 | Not Active | 0.2 | –
COc1ccccc1N1CCN(CCC(O)c2ccc(F)c3ccccc23)CC1 (centres undefined) | 0.28 µM | ≤ 50% | inactive | 0.41 µM | 1.3 | 66.5% | 1 | 84.4% | – | 63% | 10 days | 0.7 | 102% | Insoluble | 147% | 115% | 0.3 | Not Active | 0.4 | –
